Three compounds from ChEMBL document CHEMBL1240306, “Allosteric inhibitors of Bcr-abl-dependent cell proliferation” (Nat Chem Biol, 2006) can be followed below.

Molecules are shown by their SMILES. pIC50: −log10 of the molar value. Activity calls are given as the source filed them. The rule behind the calls is not given here.

Assay [1] is described as follows: Cytotoxic activity against mouse 32D cells transfected with p210 Bcr-abl. The class given is cell-based.
A short description of assay [2]: Cytotoxic activity against mouse 32D Bcr-abl negative cells.
Assay [3] has as its target Tyrosine-protein kinase ABL1 (Homo sapiens) (UniProt P00519). The assay is described as follows: Binding affinity to phosphorylated human recombinant abl. The gist of the method: (§1)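 Recombinant human abl (1 μg), either Src-phosphorylated or tyrosine phosphatase-treated, incubated 1 h at 4 °C with immobilized GNF-3 resin; after five washes bound protein eluted by boiling in Laemmli buffer and detected by SDS-PAGE/anti-abl immunoblot. Immobilized methyl analogue used as control matrix.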

Assay [4] has the same target. The assay is described as follows: Binding affinity to dephosphorylated human recombinant abl. In a few lines: as §1
Assay [5] shares this target. The assay is described as follows: Displacement of abl from GNF2 resin using affinity chromatography at 1000 uM by competition binding assay.

One may read the pIC50 as the IC50 on a negative log10 scale, so that one unit is a factor of ten. A lower pIC50 goes with a large IC50.

Tyrosine-protein kinase ABL1 (Homo sapiens), sequence (P00519 whole entry): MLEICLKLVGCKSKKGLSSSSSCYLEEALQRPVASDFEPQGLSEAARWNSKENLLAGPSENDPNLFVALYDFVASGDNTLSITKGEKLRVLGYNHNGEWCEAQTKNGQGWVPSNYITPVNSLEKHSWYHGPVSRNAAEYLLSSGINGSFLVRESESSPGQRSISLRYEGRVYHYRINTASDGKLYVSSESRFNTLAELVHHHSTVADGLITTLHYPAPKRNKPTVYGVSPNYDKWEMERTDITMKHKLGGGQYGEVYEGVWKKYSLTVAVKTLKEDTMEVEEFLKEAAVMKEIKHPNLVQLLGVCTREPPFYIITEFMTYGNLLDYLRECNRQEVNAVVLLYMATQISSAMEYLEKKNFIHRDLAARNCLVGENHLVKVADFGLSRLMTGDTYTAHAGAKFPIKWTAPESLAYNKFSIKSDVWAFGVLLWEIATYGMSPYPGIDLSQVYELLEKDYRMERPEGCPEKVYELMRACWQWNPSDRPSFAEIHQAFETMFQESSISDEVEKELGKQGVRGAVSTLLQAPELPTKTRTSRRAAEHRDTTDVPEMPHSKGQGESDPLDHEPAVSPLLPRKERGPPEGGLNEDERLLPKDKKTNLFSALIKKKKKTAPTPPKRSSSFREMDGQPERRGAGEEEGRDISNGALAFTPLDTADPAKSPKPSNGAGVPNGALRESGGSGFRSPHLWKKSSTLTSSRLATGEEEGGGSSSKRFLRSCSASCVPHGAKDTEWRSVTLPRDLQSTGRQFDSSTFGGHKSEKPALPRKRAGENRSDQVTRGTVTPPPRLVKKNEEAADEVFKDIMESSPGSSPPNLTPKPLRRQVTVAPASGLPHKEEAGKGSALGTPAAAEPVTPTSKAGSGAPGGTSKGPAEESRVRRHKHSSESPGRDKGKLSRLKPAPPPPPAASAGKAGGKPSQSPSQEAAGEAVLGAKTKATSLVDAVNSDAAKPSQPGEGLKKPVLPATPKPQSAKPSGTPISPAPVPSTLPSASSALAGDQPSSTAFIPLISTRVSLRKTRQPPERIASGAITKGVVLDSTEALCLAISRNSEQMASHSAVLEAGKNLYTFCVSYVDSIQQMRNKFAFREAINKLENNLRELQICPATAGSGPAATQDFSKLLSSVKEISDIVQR

For the compound `FC(F)(F)Oc1ccc(Nc2cc(NCCN3CCOCC3)ncn2)cc1`, the values for the pIC50 in assay [1] and in assay [2] were 6.40 and under 4.40, respectively. Take `NCCOCCOCCOCCOCCOCCNC(=O)c1cccc(-c2cc(Nc3ccc(OC(F)(F)F)cc3)ncn2)c1`: the outcome in assay [3] and in assay [4] was Active.

Take `Nc1ncnc2c1ncn2[C@@H]1O[C@H](COP(=O)(O)OP(=O)(O)OP(=O)(O)O)[C@@H](O)[C@H]1O`: the result in assay [5] was Active.
